This is an account of results in ChEMBL document CHEMBL3259672, “Design, synthesis, and biological evaluation of O-2-modified indenoisoquinolines as dual topoisomerase I-tyrosyl-DNA phosphodiesterase I inhibitors” (J Med Chem, 2014).

Each structure is given as a SMILES string. pIC50: −log10 of the molar value. Active and inactive are the calls of the source. The rule behind the calls is not given here.

Assay [1] deals with T1, DNA topoisomerase 1 (Homo sapiens) (UniProt P11387).
T1 sequence (whole entry): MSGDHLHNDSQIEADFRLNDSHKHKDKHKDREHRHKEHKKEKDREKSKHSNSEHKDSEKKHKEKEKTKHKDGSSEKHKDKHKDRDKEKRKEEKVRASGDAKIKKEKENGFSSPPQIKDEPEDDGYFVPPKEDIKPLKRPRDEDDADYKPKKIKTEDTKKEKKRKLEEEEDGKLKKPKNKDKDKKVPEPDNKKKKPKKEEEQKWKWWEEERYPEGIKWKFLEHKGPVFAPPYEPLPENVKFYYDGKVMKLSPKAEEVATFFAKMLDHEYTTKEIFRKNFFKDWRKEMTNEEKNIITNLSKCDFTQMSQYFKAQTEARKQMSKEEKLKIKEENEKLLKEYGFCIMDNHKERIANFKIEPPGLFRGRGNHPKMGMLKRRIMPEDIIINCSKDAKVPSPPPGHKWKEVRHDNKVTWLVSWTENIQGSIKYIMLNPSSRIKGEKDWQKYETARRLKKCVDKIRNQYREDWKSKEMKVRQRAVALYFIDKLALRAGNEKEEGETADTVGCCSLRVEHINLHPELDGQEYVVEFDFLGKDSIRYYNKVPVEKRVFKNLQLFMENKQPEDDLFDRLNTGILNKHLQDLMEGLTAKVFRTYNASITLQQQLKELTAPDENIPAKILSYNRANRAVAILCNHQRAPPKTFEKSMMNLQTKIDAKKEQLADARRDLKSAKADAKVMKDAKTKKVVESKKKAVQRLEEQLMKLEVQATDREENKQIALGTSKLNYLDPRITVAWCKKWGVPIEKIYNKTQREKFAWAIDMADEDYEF
As to the kind of experiment: Inhibition of human recombinant topoisomerase 1-mediated 117 bp DNA cleavage at 0.1 to 100 uM by agarose gel electrophoresis. To be noted: in the assay text read “denaturing PAGE” for “agarose gel electrophoresis”. An outline of the steps:
(§1)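 Human recombinant Top1 was purified from baculovirus. Compound was tested at 0.1, 1, 10 and 100 μM for 20 min at 25 °C. Reactions were stopped with SDS (0.5% final) and run on 20% denaturing PAGE with phosphoimager read-out. Activity was graded semiquantitatively.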

Assay [2] addresses Tyrosyl-DNA phosphodiesterase 1 (Homo sapiens, UniProt Q9NUW8). In words: Inhibition of recombinant TDP1(unknown origin) using 5'-[32P]-single stranded N14Y DNA oligonucleotide after 15 mins by […]. In a few lines:
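A 5′-32P-labeled single-stranded oligonucleotide with 3′ phosphotyrosine (N14Y) was incubated with 5 pM recombinant TDP1 for 15 min at room temperature. Loss of the N14P product band on the gel marks inhibition.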

A short description of assay [3]: Growth inhibition of human SF539 cells after 48 hrs by SRB assay. It is filed as functional. To be noted: SF-539, 48 h. An outline of the steps: (§2)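 NCI60 screen. Cells were exposed to 100, 10, 1, 0.1 and 0.01 μM for 48 h, then stained with sulforhodamine B and read by optical density. Percent growth relative to control was plotted against log concentration. […] Where a standard error is given, values are the mean of two determinations.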
In general terms: Sulforhodamine B stains cellular protein and so reports cell mass.

The test system of assay [4] is DU-145. As to the kind of experiment: Growth inhibition of human DU145 cells after 48 hrs by SRB assay. The class given is functional. The note with it: DU-145, 48 h. In a few lines:
as §2

Assay [5] has as its system SN12C. As to the kind of experiment: Growth inhibition of human SN12C cells after 48 hrs by SRB assay. The class given is functional. An outline of the steps: as §2
The nature of assay [6]: Growth inhibition of human UACC62 cells after 48 hrs by SRB assay. It is filed as functional. To be noted: UACC-62, 48 h. An outline of the steps:
as §2

Assay [7] relates to HOP-62. As to the kind of experiment: Growth inhibition of human HOP62 cells after 48 hrs by SRB assay. It is filed as functional. The note with it: HOP-62, 48 h. An outline of the steps:
as §2

Assay [8] can be described thus: Growth inhibition of human OVCAR3 cells after 48 hrs by SRB assay. The note with it: OVCAR-3, 48 h. It is filed as functional. In a few lines:
as §2

Assay [9] concerns MCF7. As to the kind of experiment: Growth inhibition of human MCF7 cells after 48 hrs by SRB assay. The class given is functional. The note with it: MCF7, 48 h. An outline of the steps: as §2
Assay [10] addresses T1, DNA topoisomerase 1 (Homo sapiens). As to the kind of experiment: Inhibition of human recombinant topoisomerase 1-mediated 117 bp DNA cleavage by agarose gel electrophoresis. To be noted: in the assay text read “denaturing PAGE” for “agarose gel electrophoresis”. In a few lines:
as §1

In assay [11] the test system is HCT-116. As to the kind of experiment: Growth inhibition of human HCT116 cells after 48 hrs by SRB assay. The class given is functional. To be noted: HCT-116, 48 h. In a few lines: as §2

Tyrosyl-DNA phosphodiesterase 1, sequence (Q9NUW8 whole entry): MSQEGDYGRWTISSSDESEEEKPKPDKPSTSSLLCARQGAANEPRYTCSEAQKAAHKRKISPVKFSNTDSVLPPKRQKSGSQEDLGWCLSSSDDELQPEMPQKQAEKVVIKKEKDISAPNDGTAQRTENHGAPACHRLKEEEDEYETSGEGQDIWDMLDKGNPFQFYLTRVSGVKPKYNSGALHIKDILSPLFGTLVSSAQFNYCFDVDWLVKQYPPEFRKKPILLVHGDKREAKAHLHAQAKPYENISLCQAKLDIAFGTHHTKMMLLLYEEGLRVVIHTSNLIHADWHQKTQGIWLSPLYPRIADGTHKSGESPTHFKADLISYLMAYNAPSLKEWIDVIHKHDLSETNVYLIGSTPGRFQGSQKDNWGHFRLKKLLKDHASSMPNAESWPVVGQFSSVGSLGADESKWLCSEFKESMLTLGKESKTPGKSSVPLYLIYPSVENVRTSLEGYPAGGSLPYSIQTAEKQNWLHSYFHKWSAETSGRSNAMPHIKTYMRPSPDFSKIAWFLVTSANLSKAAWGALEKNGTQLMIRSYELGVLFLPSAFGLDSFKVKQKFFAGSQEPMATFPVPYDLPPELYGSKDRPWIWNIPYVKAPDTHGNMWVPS

As for `CCNCCCOc1cc2c3c(n(CCCN4CCOCC4)c(=O)c2cc1OC)-c1cc2c(cc1C3=O)OCO2`, the inhibition entry in assay [1] is “Active”. Moreover, the inhibition result in [2] was “Dose-dependent effect”.

With `C=CCOc1cc2c3c(n(CCCN4CCOCC4)c(=O)c2cc1OC)-c1cc2c(cc1C3=O)OCO2`, the GI50 was 0.01 µM in assay [3]; less than 0.01 µM in assay [4]; less than 0.01 µM in [5]; less than 0.01 µM in [6]; less than 0.01 µM in assay [7]; 0.3 µM in [8]. Moreover, the GI50 in assay [9] is less than 0.01 µM. Further, the negative logarithm of the IC50 (pIC50) in assay [2] is less than 3.95. In assay [10], the inhibition entry is “inactive”.

Consider `COc1cc2c(=O)n(CCCN3CCOCC3)c3c(c2cc1OCCCN(C)C)C(=O)c1cc2c(cc1-3)OCO2`, for which, in assay [1], the inhibition result is “Active”. Moreover, the inhibition result in [2] was “Dose-dependent effect”.

For the molecule `COc1cc2c3c(n(C)c(=O)c2cc1OC)-c1cc2c(cc1C3=O)OCO2`, the GI50 in assay [11] was found to be 35 µM; in [4], 37 µM; in assay [5], 68 µM; in assay [6], 4.2 µM; in assay [7], 1.3 µM; in [8] it was 73 µM.

As to `COc1cc2c(=O)n(CCCN3CCOCC3)c3c(c2cc1OCCCN1CCCCC1)C(=O)c1cc2c(cc1-3)OCO2`, the concentration for 50% growth inhibition (GI50) in assay [11] was found to be 1.1 µM; in [3], 0.03 µM; in assay [4] it was 0.2 µM; in assay [5], 0.4 µM; in assay [6] it was 9.6 µM; in assay [7], 0.3 µM. The 50% growth inhibitory concentration (GI50) in assay [8] came out at 5.4 µM; in [9], 0.04 µM. The inhibition result in [1] is “Active”. Besides, the inhibition result in [2] is “Dose-dependent effect”.

Consider `COc1cc2c(=O)n(CCCN3CCOCC3)c3c(c2cc1O)C(=O)c1cc2c(cc1-3)OCO2`, for which the GI50 was found to be 0.39 µM in assay [11]; 0.3 µM in assay [3]; 0.3 µM in [4]; 0.2 µM in [5]; 0.3 µM in assay [6]; 0.3 µM in assay [7]. In addition, the figures for the concentration for 50% growth inhibition (GI50) in assay [8] and in [9] were 0.9 µM and 0.1 µM, respectively. Moreover, the inhibition entry in assay [10] was “Active”.

Regarding `COc1cc2c(=O)n(CCCN3CCOCC3)c3c(c2cc1OCC(=O)NN)C(O)c1cc2c(cc1-3)OCO2` (configuration not stated), the pIC50 in assay [2] is less than 3.95. Further, in assay [10], the inhibition result is “inactive”.

As for `COc1cc2c(=O)n(CCCN3CCOCC3)c3c(c2cc1OCCCN1CCN(C)CC1)C(=O)c1cc2c(cc1-3)OCO2`, the inhibition entry in [1] is “Active”. In addition, in assay [2], the pIC50 was less than 3.95 and the inhibition entry is “Dose-dependent effect”.

For `COc1cc2c(=O)n(CCCN3CCOCC3)c3c(c2cc1OCCCN)C(=O)c1cc2c(cc1-3)OCO2`, the concentration for 50% growth inhibition (GI50) in [3] stood at 0.2 µM; in assay [4], 0.3 µM; in [5], 0.3 µM; in assay [6], 0.3 µM; in assay [7] it was 0.3 µM; in assay [8], 0.4 µM. Also, the inhibition entry in assay [10] was “inactive”.

As for `COc1cc2c(=O)n(CCCN3CCOCC3)c3c(c2cc1OCCCN1CCCC1)C(=O)c1cc2c(cc1-3)OCO2`, the inhibition entry in [1] is “Active”. In addition, the concentration for 50% growth inhibition (GI50) worked out at 0.2 µM in assay [3]; 0.04 µM in [4]; 0.3 µM in assay [6]; 1.2 µM in [8]; 0.1 µM in assay [9].

For `COc1cc2c3c(n(CCCNCCO)c(=O)c2cc1OC)-c1cc2c(cc1C3=O)OCO2` [LMP-744], in [3], it took 0.04 µM to inhibit growth by half (GI50).

For `COc1cc2c(=O)n(CCCN3CCOCC3)c3c(c2cc1OCCCN1CCOCC1)C(=O)c1cc2c(cc1-3)OCO2`, the GI50 in assay [11] was 0.1 µM; in assay [3], 0.1 µM; in assay [4], 0.02 µM; in assay [5], 0.1 µM; in assay [6] it was 0.2 µM; in assay [7], 0.03 µM. Also, the 50% growth inhibitory concentration (GI50) stood at 0.7 µM in assay [8] and 0.02 µM in assay [9]. In [2], the pIC50 is less than 3.95. In addition, in assay [10], the inhibition entry is “Active”.

As for `COC(=O)COc1cc2c3c(n(CCCN4CCOCC4)c(=O)c2cc1OC)-c1cc2c(cc1C3=O)OCO2`, the GI50 was 1.1 µM in [11]; 0.1 µM in [3]; 0.9 µM in assay [4]; 0.8 µM in assay [5]; 1 µM in assay [6]; 0.1 µM in assay [7]. Moreover, the GI50 came out at 5.8 µM in assay [8] and 0.4 µM in assay [9]. The pIC50 in assay [2] was less than 3.95. For the same molecule, in assay [10], the inhibition result was “Active”.

Broadly, the GI50 is the concentration that inhibits growth by half. Read a high GI50 as lower sensitivity of the cells. One may read the pIC50 as the negative decadic logarithm of the IC50, by convention in mol/L.
